These results are taken from ChEMBL document CHEMBL4765350, “Receptor-interacting protein kinase 2 (RIPK2) and nucleotide-binding oligomerization domain (NOD) cell signaling inhibitors based on a 3,5-diphenyl-2-aminopyridine scaffold” (Eur J Med Chem, 2020).

For one data set, the target named is T1, Activin receptor type-1 (Homo sapiens, UniProt Q04771).
T1 sequence (Q04771 whole entry): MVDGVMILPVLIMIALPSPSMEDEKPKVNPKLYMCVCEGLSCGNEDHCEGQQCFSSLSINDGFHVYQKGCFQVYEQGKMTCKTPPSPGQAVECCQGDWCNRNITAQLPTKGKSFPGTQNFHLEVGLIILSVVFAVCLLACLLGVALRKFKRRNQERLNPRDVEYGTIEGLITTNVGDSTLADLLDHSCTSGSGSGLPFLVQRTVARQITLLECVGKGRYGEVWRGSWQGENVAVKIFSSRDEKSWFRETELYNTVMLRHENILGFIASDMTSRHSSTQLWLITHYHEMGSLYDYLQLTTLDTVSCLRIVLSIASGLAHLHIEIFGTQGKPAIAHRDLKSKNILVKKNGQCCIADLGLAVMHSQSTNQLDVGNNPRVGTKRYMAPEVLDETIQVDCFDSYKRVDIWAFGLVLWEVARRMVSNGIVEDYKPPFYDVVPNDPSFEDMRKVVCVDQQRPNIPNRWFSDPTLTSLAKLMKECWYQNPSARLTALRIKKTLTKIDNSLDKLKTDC
In words: Inhibition of human ALK2 using casein as substrate in presence of 10 uM [gamma33P] ATP by kinase assay.

Data set [1] concerns the target T2, Receptor-interacting serine/threonine-protein kinase 2 (Homo sapiens, UniProt O43353). In words: Inhibition of recombinant human RIPK2 incubated for 2 hr by ADP-Glo assay. Summed up:
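IC50 values reported as the mean of two or three determinations ± standard deviation.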

Data set [2] has as its target T3, Activin receptor type-1 (Homo sapiens) (UniProt Q04771).
T3 sequence (whole entry): T1 sequence (Q04771 whole entry)
In words: Inhibition of human ALK2 using casein as substrate at 10 uM in presence of 10 uM [gamma33P] ATP by kinase assay.

Data set [3] has as its target T2, Receptor-interacting serine/threonine-protein kinase 2. As to the kind of experiment: Inhibition of recombinant human RIPK2 at 10 uM incubated for 2 hr by ADP-Glo assay. Background: In ADP-Glo the light output rises with the ADP produced.
In data set [4] the target is Nucleotide-binding oligomerization domain-containing protein 2 (Homo sapiens) (UniProt Q9HC29). As to the kind of experiment: Inhibition of human NOD2 expressed in HEK293 cells coexpressing NFkappaB-SEAP reporter at 10 uM measured after 7 to 9 hrs by HEKBIue reporter assay. The class given is cell-based. Particulars: time 7-9 hrs.
Chain of Nucleotide-binding oligomerization domain-containing protein 2 (Homo sapiens) (Q9HC29 whole entry, the tested form may be a part): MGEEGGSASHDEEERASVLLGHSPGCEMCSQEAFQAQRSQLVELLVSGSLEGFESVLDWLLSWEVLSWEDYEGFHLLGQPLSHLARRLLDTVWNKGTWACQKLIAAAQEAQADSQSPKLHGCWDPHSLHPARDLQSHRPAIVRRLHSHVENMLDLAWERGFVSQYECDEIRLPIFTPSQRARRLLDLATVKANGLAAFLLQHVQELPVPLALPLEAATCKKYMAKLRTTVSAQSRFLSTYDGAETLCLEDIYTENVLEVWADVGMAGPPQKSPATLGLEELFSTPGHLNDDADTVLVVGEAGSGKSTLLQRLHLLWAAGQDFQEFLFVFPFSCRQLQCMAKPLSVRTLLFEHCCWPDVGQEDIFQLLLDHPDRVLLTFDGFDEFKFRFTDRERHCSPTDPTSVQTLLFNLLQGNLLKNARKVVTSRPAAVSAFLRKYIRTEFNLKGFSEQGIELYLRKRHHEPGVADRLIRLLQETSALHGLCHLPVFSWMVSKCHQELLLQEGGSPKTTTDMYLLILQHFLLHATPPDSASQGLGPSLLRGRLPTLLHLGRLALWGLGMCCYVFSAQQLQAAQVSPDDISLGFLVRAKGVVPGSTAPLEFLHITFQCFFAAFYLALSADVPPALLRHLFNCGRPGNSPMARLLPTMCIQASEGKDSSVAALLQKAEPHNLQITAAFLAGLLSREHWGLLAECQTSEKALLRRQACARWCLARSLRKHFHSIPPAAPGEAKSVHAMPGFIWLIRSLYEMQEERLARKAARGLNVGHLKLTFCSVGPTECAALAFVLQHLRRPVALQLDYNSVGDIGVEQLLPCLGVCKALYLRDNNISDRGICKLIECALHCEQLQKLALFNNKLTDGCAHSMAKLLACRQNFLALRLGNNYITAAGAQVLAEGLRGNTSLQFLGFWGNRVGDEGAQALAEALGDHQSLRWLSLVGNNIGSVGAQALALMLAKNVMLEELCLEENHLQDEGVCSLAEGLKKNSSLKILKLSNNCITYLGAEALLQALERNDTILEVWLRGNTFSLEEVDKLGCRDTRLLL
A short description of data set [5]: Stability in mouse liver microsomes assessed as intrinsic clearance. In kind it is ADME, Microsome. For orientation: Liver microsomes are a subcellular fraction often used to study metabolism.
Data set [6] is described as follows: Clearance in C57BL/6 mouse at 10 mg/kg, ip by LC-MS/MS analysis. The class given is ADME, organism-based. Particulars: in vivo. The method in brief: (§1)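 Single 10 mg/kg intraperitoneal dose formulated in 6% Captisol in water, given to 8-week-old female C57BL/6 mice, n = 5 mice per group; plasma concentrations followed over time to derive PK parameters.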
The nature of data set [7]: Permeability of the compound by PAMPA. In kind it is ADME. (In general: PAMPA measures passive passage across an artificial lipid membrane.)
Data set [8] can be described thus: Stability in mouse liver microsomes assessed as half life. In kind it is ADME, Microsome.
Data set [9] in a line: AUC in C57BL/6 mouse at 10 mg/kg, ip by LC-MS/MS analysis. In kind it is ADME, organism-based. The arrangement: dose 10 mg/kg. As to conditions: in vivo. The method in brief: as §1
Data set [10] in a line: Aqueous solubility of compound in PBS buffer at pH 7.4. In kind it is physicochemical. The method in brief: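 Solubility measured in PBS buffer at pH 7.4.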

Active and inactive are the calls of the source. The rule behind the calls is not given here.

T2 sequence (O43353 whole entry): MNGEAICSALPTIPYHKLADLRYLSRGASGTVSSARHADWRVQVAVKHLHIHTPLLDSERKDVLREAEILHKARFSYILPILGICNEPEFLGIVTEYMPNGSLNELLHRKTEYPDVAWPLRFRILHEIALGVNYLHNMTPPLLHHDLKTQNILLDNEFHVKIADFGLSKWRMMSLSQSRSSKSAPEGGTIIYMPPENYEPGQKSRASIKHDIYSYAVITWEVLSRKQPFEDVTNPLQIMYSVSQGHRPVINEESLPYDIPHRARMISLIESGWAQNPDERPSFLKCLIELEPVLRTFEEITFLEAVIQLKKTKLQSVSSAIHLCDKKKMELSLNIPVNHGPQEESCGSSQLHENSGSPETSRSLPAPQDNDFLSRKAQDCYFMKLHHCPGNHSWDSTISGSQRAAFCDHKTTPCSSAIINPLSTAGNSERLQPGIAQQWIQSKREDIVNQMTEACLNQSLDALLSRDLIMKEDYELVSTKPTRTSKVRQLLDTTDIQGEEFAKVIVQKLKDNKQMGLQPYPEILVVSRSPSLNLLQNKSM

One may read the IC50 as the concentration that gives 50% inhibition. With `CCCS(=O)(=O)Nc1cc(OC)cc(-c2cc(-c3ccc(N4CCNCC4)cc3)cnc2C)c1`, the IC50 was found to be 108 nM at Activin receptor type-1 and 164 nM in data set [1].
On the same counts, the results for `CCCS(=O)(=O)Nc1cc(-c2cc(-c3ccc(N4CCNCC4)cc3)cnc2N)cc(Cl)c1OC` are 202 nM and 21 nM.
As for `CCCS(=O)(=O)Nc1ccc(-c2cc(-c3ccc(N4CCNCC4)cc3)cnc2C)cc1OC`, the inhibition entry in data set [2] and in data set [3] was “inactive” in each case.
On to `CCCS(=O)(=O)Nc1cc(-c2cc(-c3ccc(S(C)(=O)=O)cc3)cnc2N)ccc1OC`, for which the IC50 in data set [1] amounted to 264 nM. The inhibition result in [2] and in data set [4] was “inactive” throughout.
In the case of `CCCS(=O)(=O)Nc1cc(-c2cc(-c3ccc(N4CCNCC4)cc3)cnc2N)cc(OCC)c1OC`, the inhibition result in data set [2], in [4] and in data set [3] was “inactive” in each case.
With `CCCS(=O)(=O)Nc1cc(-c2cc(-c3ccc(N4CCNCC4)cc3)cnc2N)ccc1OC`, the values for the IC50 (on Activin receptor type-1; in [1]) were 3540 nM and 32 nM, respectively.
Take `CCCS(=O)(=O)Nc1cc(-c2cc(-c3ccc(N4CCNCC4)cc3)cnc2N)cc(OC)c1C`: at Activin receptor type-1, the IC50 was 355 nM. Also, in [3], the inhibition entry was “inactive”.
Regarding `CCCS(=O)(=O)Nc1cc(-c2cc(-c3ccc(N4CCNCC4)cc3)cnc2N)ccc1C`, the IC50 at Activin receptor type-1 was found to be 2120 nM; in data set [1] it was 102 nM.
Take `COc1cc(-c2cc(-c3ccc(N4CCNCC4)cc3)cnc2N)cc(F)c1OC`: the IC50 at Activin receptor type-1 turned out to be 29 nM.
For `CCS(=O)(=O)Nc1cc(OC)cc(-c2cc(-c3ccc(N4CCNCC4)cc3)cnc2C)c1`, the IC50 was 86 nM on Activin receptor type-1 and 127 nM in data set [1].
The corresponding values for `COc1cc(NS(=O)(=O)c2ccccc2)cc(-c2cc(-c3ccc(N4CCNCC4)cc3)cnc2N)c1` are 5 nM and 23 nM.
Turning to `CC(C)Oc1cc(NS(=O)(=O)C(C)C)cc(-c2cc(-c3ccc(N4CCNCC4)cc3)cnc2N)c1`, in data set [1], the IC50 worked out at 18 nM. Also, in data set [2], the inhibition entry was “inactive”.
Turning to `CCCS(=O)(=O)Nc1cc(-c2cc(-c3ccc(N4CCNCC4)cc3)cnc2N)cc(C)c1OC`, the values for the IC50 (at Activin receptor type-1; in [1]) were 395 nM and 41 nM, respectively.
On the same counts, the results for `CCCS(=O)(=O)Nc1cc(OC)cc(-c2cc(-c3ccc(N4CCNCC4)cc3)cnc2N)c1` are 9 nM and 14 nM.
On the same counts, the results for `CCOc1cc(NS(=O)(=O)C(C)C)cc(-c2cc(-c3ccc(N4CCNCC4)cc3)cnc2N)c1` are 299 nM and 21 nM.
As a reminder, the CL/F is the apparent clearance, not corrected for the fraction that reaches the circulation. By AUC is commonly meant concentration integrated over time. With `CCCS(=O)(=O)Nc1cc(-c2cc(-c3ccc(N4CCNCC4)cc3)cnc2N)cc(F)c1OC`, the IC50 at Activin receptor type-1 was found to be 348 nM; in data set [1], 16 nM. In addition, the CLint in data set [5] came out at 27 µL/min/mg. In data set [6], the CL/F worked out at 59.7 mL/min/kg. For the same compound, the permeability in [7] is given as 2.9 10^-6 cm/s. For the same compound, in data set [8], the t1/2 was found to be 25.6 min. Besides, the AUC in data set [9] is 2920 ng·h/mL. For the same compound, the solubility entry in [10] is “>= 100 uM”.
For `CCCS(=O)(=O)N1CCc2ccc(-c3cc(-c4ccc(N5CCNCC5)cc4)cnc3N)cc21`, the IC50 in data set [1] amounted to 185 nM. In addition, the inhibition entry in data set [2] is “inactive”.
As for `CCCS(=O)(=O)Nc1cc(-c2cc(-c3ccccc3S(C)(=O)=O)cnc2N)ccc1OC`, the inhibition result in data set [2], in [4] and in data set [3] was “inactive” throughout.
For `COc1cc(NS(=O)(=O)C(C)C)cc(-c2cc(-c3ccc(N4CCNCC4)cc3)cnc2C)c1`, the IC50 on Activin receptor type-1 came out at 239 nM; in [1], 76 nM.
Consider `COc1cc(NS(C)(=O)=O)cc(-c2cc(-c3ccc(N4CCNCC4)cc3)cnc2N)c1`, for which the IC50 is 5 nM on Activin receptor type-1 and 51 nM in data set [1].
The corresponding values for `COc1cc(NS(=O)(=O)C(C)C)cc(-c2cc(-c3ccc(N4CCNCC4)cc3)cnc2N)c1` are 11 nM and 13 nM.
With `CCCS(=O)(=O)Nc1cc(-c2cc(-c3ccc(N4CCNCC4)cc3)cnc2C)cc(F)c1OC`, in data set [2], the inhibition result is “inactive”.
For `COc1cc(NS(C)(=O)=O)cc(-c2cc(-c3ccc(N4CCNCC4)cc3)cnc2C)c1`, the results for the IC50 (at Activin receptor type-1; in [1]) were 31 nM and 296 nM, respectively.
As to `COc1cc(-c2cc(-c3ccc(N4CCNCC4)cc3)cnc2C)cc(OC)c1OC`, in data set [1], the IC50 came out at 100 nM. Further, the inhibition entry in data set [4] was “inactive”.
Turning to `CCCS(=O)(=O)Nc1cc(-c2cc(-c3cccc(N4CCNCC4)c3)cnc2N)cc(F)c1OC`, the values for the IC50 (at Activin receptor type-1; in data set [1]) were 522 nM and 11 nM, respectively.
Regarding `CCCS(=O)(=O)N1CCOc2ccc(-c3cc(-c4ccc(N5CCNCC5)cc4)cnc3N)cc21`, the IC50 in data set [1] came out at 78 nM. Also, the inhibition entry in data set [2] is “inactive”.
As to `CCCS(=O)(=O)Nc1cc(-c2cncc(-c3ccc(N4CCNCC4)cc3)c2)cc(F)c1OC`, the IC50 in [1] came to 27 nM.
Take `CCCS(=O)(=O)Nc1cc(-c2cc(-c3ccc(N4CCNCC4)cc3)cnc2N)cc2c1OCCO2`: the IC50 in data set [1] was 520 nM. The inhibition entry in data set [2] was “inactive”.
For `CCCS(=O)(=O)Nc1cc(-c2cc(-c3ccc(N4CCNCC4)cc3)cnc2N)ccc1O`, the IC50 at Activin receptor type-1 is 387 nM.
Turning to `CCCS(=O)(=O)Nc1cc(-c2cc(-c3cccc(S(C)(=O)=O)c3)cnc2N)ccc1OC`, the IC50 in [1] was 103 nM. Also, the inhibition entry in data set [2] is “inactive”.
As for `CCCS(=O)(=O)Nc1cc(-c2cc(-c3ccc(N4CCNCC4)cc3)cnc2N)cc(OC)c1OC`, at Activin receptor type-1, the half-maximal inhibitory concentration (IC50) was 57 nM.
With `CCCS(=O)(=O)NCc1cc(-c2cc(-c3ccc(N4CCNCC4)cc3)cnc2N)ccc1OC`, the IC50 at Activin receptor type-1 stood at 145 nM; in data set [1], 99 nM.
